Results: PMC3152441 (Chemistry & biology, 2011)

Key:
[1] = test system: non-canonical NF-κB activation induced by BAFF; assay: 697 pre-B leukemia cells NF-κB-luciferase reporter, BAFF; type: cell-based; settings: 697 cells, 10 μM compound, 100 ng/ml BAFF, 24h
Procedure, shortened: (§1)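 697 cells stably carrying an NF-κB-luciferase reporter were cultured with or without 10 μM test compound plus inducer: 100 ng/ml BAFF or 5 μM ODN2006 as TLR9 ligand. Luciferase activity was read 24 h later. Mean ± SD, n=3.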

Bcl-XL and Bid = assay: Ni/NTA pull-down of purified His6-tagged control proteins; settings: purified protein, 20 μM compound
Procedure, shortened: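 Purified His6-Bcl-XL or His6-Bid (≈0.4 ug) was pre-incubated 60 min with 20 μM test compound, with DMSO as control. Ni-NTA agarose beads were added and incubated overnight at 4°C. Pulled-down protein was immunoblotted with anti-His antibody. Bands were quantified relative to the DMSO control.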

NOD2 = NOD2 (Homo sapiens, UniProt Q9HC29); assay: Subcellular fractionation of MCF-7 cells stably expressing epitope-tagged NOD2; type: cell-based; settings: MCF-7 cells expressing NOD2
NOD2, sequence (Q9HC29 whole entry): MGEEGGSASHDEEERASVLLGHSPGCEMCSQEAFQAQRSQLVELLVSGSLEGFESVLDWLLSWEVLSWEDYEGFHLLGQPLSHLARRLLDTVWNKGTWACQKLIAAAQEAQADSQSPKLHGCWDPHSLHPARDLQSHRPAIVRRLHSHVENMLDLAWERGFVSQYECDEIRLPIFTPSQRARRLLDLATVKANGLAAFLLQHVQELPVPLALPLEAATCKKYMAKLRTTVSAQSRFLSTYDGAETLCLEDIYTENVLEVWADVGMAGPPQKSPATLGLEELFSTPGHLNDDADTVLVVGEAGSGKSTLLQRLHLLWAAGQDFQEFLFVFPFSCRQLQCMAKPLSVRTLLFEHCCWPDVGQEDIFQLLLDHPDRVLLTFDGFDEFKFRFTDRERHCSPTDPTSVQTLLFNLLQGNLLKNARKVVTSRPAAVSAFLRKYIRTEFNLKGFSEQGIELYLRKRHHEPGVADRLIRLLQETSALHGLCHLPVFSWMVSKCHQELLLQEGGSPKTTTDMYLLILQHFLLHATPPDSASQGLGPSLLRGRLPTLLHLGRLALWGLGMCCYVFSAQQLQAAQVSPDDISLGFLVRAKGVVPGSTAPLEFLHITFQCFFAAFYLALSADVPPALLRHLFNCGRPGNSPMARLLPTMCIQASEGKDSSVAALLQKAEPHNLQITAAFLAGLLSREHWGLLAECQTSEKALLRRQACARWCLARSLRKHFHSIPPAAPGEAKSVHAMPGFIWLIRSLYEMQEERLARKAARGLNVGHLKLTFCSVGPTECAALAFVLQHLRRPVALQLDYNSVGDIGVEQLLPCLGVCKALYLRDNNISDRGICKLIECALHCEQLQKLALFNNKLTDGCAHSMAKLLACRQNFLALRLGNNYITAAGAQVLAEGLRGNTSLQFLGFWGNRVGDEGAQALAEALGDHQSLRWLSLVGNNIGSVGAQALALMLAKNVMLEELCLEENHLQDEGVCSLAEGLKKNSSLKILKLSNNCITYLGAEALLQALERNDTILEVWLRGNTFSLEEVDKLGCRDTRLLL

[2] = Cell viability under diverse cell treatments; type: cell-based
NOD1 signaling = assay: Gene transfection experiments in HEK 293T-NF-κB-luciferase cells; type: cell-based
Procedure, shortened: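 HEK293T NF-κB-luciferase cells were transfected with NOD1, RIP2, XIAP or GFP plasmids in various combinations. After 24 h, cells were cultured ± 3.5 μg/ml γ-tri-DAP, ± 10 μM test compound, or both, for 24 h. Luciferase was normalised to GFP-transfected cells (100%). Mean ± SD, n=4.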

inflammasomes = assay: IL-1β secretion induced by inflammasome activators; type: cell-based; settings: 5 μM compound; MSU, poly(dA:dT), LPS plus ATP, S. typhimurium
Procedure, shortened: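 RAW264.7 macrophages were treated with 5 μM test compound, with LPS pre-treatment to induce pro-IL-1β synthesis. Supernatants were taken at 2 h (Salmonella) or 4 h (others). IL-1β by ELISA. Mean ± SD, n=3.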

[3] = test system: NF-κB, MAPK and Akt signalings; assay: γ-tri-DAP-dependent signaling; type: cell-based
IκBα = assay: γ-tri-DAP-induced expression of NF-κB target gene IκBα; type: cell-based
TLR9 = biological target: T1, TLR9 (Homo sapiens, UniProt Q9NR96); assay: 697 pre-B leukemia cells NF-κB-luciferase reporter, CpG DNA; type: cell-based; settings: 697 cells, 10 μM compound, 5 μM ODN2006, 24h
T1 sequence (Q9NR96 26-1032): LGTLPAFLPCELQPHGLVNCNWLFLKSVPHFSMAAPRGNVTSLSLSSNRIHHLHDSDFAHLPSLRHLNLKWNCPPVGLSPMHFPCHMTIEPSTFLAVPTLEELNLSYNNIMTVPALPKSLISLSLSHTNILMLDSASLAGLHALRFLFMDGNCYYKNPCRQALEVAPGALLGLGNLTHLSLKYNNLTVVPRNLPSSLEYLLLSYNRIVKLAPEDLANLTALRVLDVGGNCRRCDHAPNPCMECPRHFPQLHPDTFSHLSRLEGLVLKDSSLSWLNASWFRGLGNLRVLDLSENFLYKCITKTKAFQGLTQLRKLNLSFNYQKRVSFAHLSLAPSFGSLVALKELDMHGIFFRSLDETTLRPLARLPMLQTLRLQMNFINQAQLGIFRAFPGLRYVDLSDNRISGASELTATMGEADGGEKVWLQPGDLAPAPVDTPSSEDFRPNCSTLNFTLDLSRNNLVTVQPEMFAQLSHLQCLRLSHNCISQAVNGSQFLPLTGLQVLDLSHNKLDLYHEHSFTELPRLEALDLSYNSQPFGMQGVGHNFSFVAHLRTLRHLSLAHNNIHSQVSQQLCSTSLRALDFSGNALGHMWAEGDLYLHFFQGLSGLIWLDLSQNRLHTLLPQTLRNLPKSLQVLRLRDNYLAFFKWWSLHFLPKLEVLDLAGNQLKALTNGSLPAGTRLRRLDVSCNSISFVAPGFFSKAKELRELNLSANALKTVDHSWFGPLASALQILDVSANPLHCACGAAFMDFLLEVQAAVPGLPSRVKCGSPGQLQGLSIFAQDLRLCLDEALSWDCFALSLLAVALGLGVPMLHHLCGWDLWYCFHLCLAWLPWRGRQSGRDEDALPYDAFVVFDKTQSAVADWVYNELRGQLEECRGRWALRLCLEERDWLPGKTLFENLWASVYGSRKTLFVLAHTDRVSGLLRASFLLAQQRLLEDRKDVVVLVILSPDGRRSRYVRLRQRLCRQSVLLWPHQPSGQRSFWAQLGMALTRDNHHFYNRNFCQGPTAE
Procedure, shortened: as §1

TLR1, 2, 4, 5, 6 and 8 = assay: THP.1 macrophage NF-κB/AP-1-inducible SEAP reporter, TLR agonists; type: cell-based, Human; settings: 5 μM compound, 24 h, PMA-differentiated THP.1
Procedure, shortened: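 PMA-differentiated THP.1 cells carrying NF-κB-driven SEAP were cultured ± 5 μM test compound with TLR inducers: 0.5 μg/ml Pam3CSK4, heat-killed Listeria monocytogenes (HKLM), 1 μg/ml FSL-1, 0.5 μg/ml LPS, 0.5 μg/ml flagellin or 1 μg/ml ssRNA40. Supernatant SEAP was measured after 24 h, as % of inducer alone. Mean ± SEM, n=2.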

RIG-I/MDA-5, IRF3 = assay: HEK293T ISRE-driven luciferase reporter, other interferon response stimuli; type: cell-based; settings: 5 μM compound; poly(I:C), poly(dA:dT), Sendai virus
Procedure, shortened: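 HEK293T cells stably expressing an ISRE-driven luciferase reporter were cultured ± 5 μM test compound with 1 μg/ml poly(I:C) (LyoVec lipid transfection), 1 μg/ml poly(dA:dT) (LyoVec) or Sendai virus. Luciferase was measured after 24 h. Mean ± SD, n=4.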

With Cc1ccc(S(=O)(=O)n2c(N)nc3ccccc32)cc1 [CID-1088438] as the compound, how does the “non-canonical NF-κB activation induced by BAFF” value [1] read?
The value was “not inhibited”.

And the “binding of His6-tagged control proteins Bcl-XL and Bid to Ni/NTA” value (Bcl-XL and Bid)?
The value was “without affecting”.

And the NOD2 compartmentalization (NOD2)?
Its NOD2 compartmentalization is “No changes”.

What about the Cell viability [2] of the same compound?
The Cell viability was “not affected”.

And the “site of action in NOD1 signaling (NOD1, RIP2, XIAP transfection)” value (NOD1 signaling; 10 μM compound, 24 hrs)?
The value was “targets NOD1 signaling upstream of RIP2”.

And the “impact in cells over-expressing IKKγ/NEMO, MYD88, FLIP, CARD6, APAF1 or NLRC4” value (NOD1 signaling; data not shown)?
The value was “No significant impact”.

And the “IL-1β secretion induced by various inflammasome activators” value (inflammasomes)?
The value was “did not inhibit”.

And the Akt survival pathway [3]?
Its Akt survival pathway is “without affecting”.

What about the “γ-tri-DAP-dependent activation of MAPK (p38 phosphorylation)” value [3] of the same compound?
The value was “inhibits”.

What about the “γ-tri-DAP-dependent activation of NF-κB (IκBα phosphorylation and degradation)” value [3] of the same compound?
Its value is “inhibits”.

What about the “γ-tri-DAP-induced expression of IκBα at the mRNA level” value (IκBα) of the same compound?
Its value is “inhibited”.

And the “NF-κB activity induced by TLR9 ligand CpG DNA” value (TLR9)?
The value was “did not inhibit”.

And the “NF-κB-inducible SEAP activity induced by TLR agonists” value (TLR1, 2, 4, 5, 6 and 8)?
Its value is “No inhibitory effects”.

What about the “ISRE-driven reporter gene activity induced by other interferon response stimuli” value (RIG-I/MDA-5, IRF3) of the same compound?
Its value is “no inhibition”.
